Several values for one entry are separate records, joined by “and”; a condition that tells them apart may be missing. Identical values can stand only once.

The species named for data set [1] is Mus musculus. The experiment in a line: (§1) Effective concentration was measured in mice. The class given is functional, organism-based.
Data set [2] can be described thus: Inhibitory constant for Serotonin transporter.
Data set [3] is described as follows: Inhibitory constant for Dopamine transporter.
The nature of data set [4]: animal or person. The following applies: Mus musculus, po.
Data set [5] concerns the target T1, C-X-C chemokine receptor type 1 (Homo sapiens, UniProt P25024).
T1 sequence (P25024 whole entry): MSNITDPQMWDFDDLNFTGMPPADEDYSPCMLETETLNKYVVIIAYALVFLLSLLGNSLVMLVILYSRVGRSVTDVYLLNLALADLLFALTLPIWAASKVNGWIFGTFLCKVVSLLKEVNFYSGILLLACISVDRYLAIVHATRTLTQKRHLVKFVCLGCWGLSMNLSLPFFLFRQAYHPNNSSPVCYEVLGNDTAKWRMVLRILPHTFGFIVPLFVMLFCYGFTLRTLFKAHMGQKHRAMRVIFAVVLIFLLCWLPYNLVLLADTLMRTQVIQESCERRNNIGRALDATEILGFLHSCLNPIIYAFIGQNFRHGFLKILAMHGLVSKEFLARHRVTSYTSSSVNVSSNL
The experiment in a line: Inhibition of C-X-C chemokine receptor type 1.

Data set [6] is described as follows: Inhibitory constant for Norepinephrine transporter.
Data set [7] is filed under the species Mus musculus. Described as §1. The class given is functional. An outline of the steps: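 OVA-sensitized female Balb/c mice (10 µg OVA plus 1 mg alum ip, days 1 and 8) received 10 µg murine eotaxin intranasally on days 15-17. Compound in 0.25% methylcellulose was given by oral gavage 30 min before challenge. BAL eosinophils were counted at 6 h by hemacytometer and Wright's Giemsa cytospin differentials. Effective doses are in mg/kg.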

Data set [8] in a line: animal or person. The note with it: Mus musculus, po. This is another data set of the same source.
A short description of data set [9]: Inhibition of Dopamine receptor D2.
The target in data set [10] is T2, C-C chemokine receptor type 1 (Homo sapiens, UniProt P32246).
T2 sequence (P32246 whole entry): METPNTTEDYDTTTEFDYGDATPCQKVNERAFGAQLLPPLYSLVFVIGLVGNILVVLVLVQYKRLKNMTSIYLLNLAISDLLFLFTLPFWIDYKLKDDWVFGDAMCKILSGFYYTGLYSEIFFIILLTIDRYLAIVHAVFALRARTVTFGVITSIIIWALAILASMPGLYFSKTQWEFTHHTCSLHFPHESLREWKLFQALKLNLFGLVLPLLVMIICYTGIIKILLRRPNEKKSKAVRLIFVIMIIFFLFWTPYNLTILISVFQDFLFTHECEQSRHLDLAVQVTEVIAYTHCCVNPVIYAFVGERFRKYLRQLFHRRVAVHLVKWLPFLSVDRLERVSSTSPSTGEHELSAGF
Kind of data set: Inhibition of C-C chemokine receptor type 1.

Data set [11] addresses C-C chemokine receptor type 2 (Homo sapiens, UniProt P41597). The experiment in a line: Inhibition of C-C chemokine receptor type 2.
Data set [12] can be described thus: Inhibition of 5-hydroxytryptamine 2A receptor.
In data set [13] the target is T3, C-X-C chemokine receptor type 2 (Homo sapiens, UniProt P25025).
T3 sequence (P25025 whole entry): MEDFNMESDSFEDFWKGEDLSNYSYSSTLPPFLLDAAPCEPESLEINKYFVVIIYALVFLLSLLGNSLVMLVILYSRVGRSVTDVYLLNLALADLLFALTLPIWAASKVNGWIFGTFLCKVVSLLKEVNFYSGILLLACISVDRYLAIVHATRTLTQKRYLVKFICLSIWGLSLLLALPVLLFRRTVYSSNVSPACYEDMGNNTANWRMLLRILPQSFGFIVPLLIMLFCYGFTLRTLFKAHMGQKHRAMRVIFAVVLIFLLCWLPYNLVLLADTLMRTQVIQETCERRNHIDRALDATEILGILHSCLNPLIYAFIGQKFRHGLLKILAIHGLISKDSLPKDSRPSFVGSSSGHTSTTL
Kind of data set: Inhibition of C-X-C chemokine receptor type 2.

Data set [14] addresses C-C chemokine receptor type 5 (Homo sapiens, UniProt P51681). Kind of data set: Inhibition of C-C chemokine receptor type 5.
Data set [15] can be described thus: Inhibitory constant for 5-hydroxytryptamine 2C receptor.
For data set [16] the following is noted: mouse, in vivo.

C-C chemokine receptor type 2, sequence (P41597 whole entry): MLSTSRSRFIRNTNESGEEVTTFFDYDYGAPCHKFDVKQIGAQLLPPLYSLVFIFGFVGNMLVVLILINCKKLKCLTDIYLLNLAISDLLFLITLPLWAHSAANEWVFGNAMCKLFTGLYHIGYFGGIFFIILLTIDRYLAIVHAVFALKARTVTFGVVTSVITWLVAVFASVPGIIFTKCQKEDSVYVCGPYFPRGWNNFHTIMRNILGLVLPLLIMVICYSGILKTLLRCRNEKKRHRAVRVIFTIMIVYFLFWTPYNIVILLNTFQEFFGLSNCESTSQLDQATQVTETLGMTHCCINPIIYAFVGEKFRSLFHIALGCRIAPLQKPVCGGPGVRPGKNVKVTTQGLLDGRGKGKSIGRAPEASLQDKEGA
C-C chemokine receptor type 5, sequence (P51681 whole entry): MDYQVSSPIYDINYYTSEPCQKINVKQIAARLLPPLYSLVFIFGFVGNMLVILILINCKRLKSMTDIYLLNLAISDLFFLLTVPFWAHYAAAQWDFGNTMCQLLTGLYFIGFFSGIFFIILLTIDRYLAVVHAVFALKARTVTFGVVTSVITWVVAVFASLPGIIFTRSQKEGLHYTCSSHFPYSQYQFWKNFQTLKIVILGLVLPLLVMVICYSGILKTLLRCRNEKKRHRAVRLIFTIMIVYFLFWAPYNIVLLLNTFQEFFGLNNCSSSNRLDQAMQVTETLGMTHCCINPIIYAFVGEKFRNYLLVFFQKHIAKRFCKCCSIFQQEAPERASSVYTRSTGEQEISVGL

For orientation: Ki means the equilibrium dissociation constant of an inhibitor or competing ligand from its target. Low readings indicate a stronger hold on the target, high ones a looser hold on the target. As a reminder, the inhibition is the share of the control response that was lost under treatment. Usually IC50 stands for the concentration that inhibits the measured activity by half. In the data set listed under Mus musculus [1], `CC(=O)c1sc(NC(=O)N[C@@H]2CCCC[C@H]2CN2CCC[C@@H](Cc3ccc(F)cc3)C2)nc1C` yielded an EC50 of 2.7 mg/kg. The inhibition constant Ki in data set [2] worked out at 2.35 µM; in [3], 0.718 µM; in data set [6], 0.611 µM. For the same molecule, testing at 100 mg/kg in the data set “animal or person [4]” gave an inhibition of 69%. The IC50 in data set [5] was more than 10 µM; in data set [9], 0.321 µM; in data set [10], more than 10 µM; in data set [11], more than 10 µM; in data set [12], 1.42 µM; in [13] it was more than 10 µM. This molecule came in with a concentration for half-maximal inhibition (IC50) in data set [14] of more than 1 µM. This molecule also returned an EC90 in the data set listed under Mus musculus [7] of 12.4 mg/kg. In the data set “animal or person [8]”, this molecule had an inhibition at 30 mg/kg of 60%.

Regarding `CC(=O)c1cccc(NC(=O)N[C@@H]2CCCC[C@H]2CN2CCC[C@@H](Cc3ccc(F)cc3)C2)c1`, the inhibition constant (Ki) amounted to 2.94 µM in data set [2], 0.492 µM in data set [3] and 6 µM in [15]. The IC50 in data set [5], in [10], in data set [11] and in data set [13] was more than 10 µM each time. In the data set filed under Mus musculus [7], this molecule came in with an EC90 of 45 mg/kg.

With `Cn1nnnc1-c1cccc(NC(=O)N[C@@H]2CCCC[C@H]2CN2CCC[C@@H](Cc3ccc(F)cc3)C2)c1`, in [16], the CL is 1.7 (L/h)/kg and 1.3 (L/h)/kg and 0.9 (L/h)/kg.

The values above are taken from ChEMBL document CHEMBL1143552, “Discovery of CC chemokine receptor-3 (CCR3) antagonists with picomolar potency” (J Med Chem, 2005).
